Bioassay records deposited in PubChem BioAssay by Broad Institute.
ERAP1 inh: human ERAP1 aminopeptidase inhibitors, primary screen, biochemical, single point, plate reader; recombinant ERAP1, Leu-AMC fluorescence, 60 min; Endoplasmic reticulum aminopeptidase 1 (Homo sapiens), Q9NZ08; AID 652197, 2013; 340,000 tested, 0.15% active; inhibition, % at 10.7 µM;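 active = mean replicate inhibition of at least 30%, or all replicates individually reaching that 30% level; inactive = mean below 30% and not every replicate reaching it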;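 also: 0% = neutral control wells and 100% = L-leucinethiol positive control wells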
SIRT5 block: SIRT5 desuccinylase inhibitors, primary screen, biochemical, fluorescence imaging, single point, set 5; 330,000 tested, 1.1% active; inhibition, % at 15 µM; NAD-dependent protein deacylase sirtuin-5, mitochondrial (Homo sapiens), Q9NXA8; Purified SirT5, succinyl-peptide AMC, trypsin-coupled fluorescence; in the data active = inhibition above about 15%
Target sequence (Q9NXA8 whole entry, looked up): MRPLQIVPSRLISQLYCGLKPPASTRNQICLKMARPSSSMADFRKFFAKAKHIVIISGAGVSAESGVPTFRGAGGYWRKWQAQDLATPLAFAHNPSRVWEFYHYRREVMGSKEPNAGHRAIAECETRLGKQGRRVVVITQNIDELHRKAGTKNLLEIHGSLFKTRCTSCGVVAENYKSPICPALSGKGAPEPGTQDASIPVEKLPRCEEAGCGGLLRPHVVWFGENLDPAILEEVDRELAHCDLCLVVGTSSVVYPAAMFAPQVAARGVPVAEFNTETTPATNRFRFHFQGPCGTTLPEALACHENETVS
DENV2 CPE: inhibitors of DENV2 cytopathic effect, primary screen, cell-based, plate reader, single concentration | DENV2-infected cells, cytopathic effect rescue | CPE inhibition, % at 9.99 µM | 350,000 tested, 1.7% active | AID 651640, 2012; in the data active = CPE inhibition above about 20%, passing the limit was not always enough; tested in BHK-21 cells;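 also: 0% = median of neutral control wells and 100% = median of positive control wells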
E-sel inducer: E-selectin induction in HUVECs, primary screen, imaging, HUVEC, immunofluorescence imaging, single point; 260,000 tested, 0.37% active; activation, % at 7.58 µM; P16581; normalized: neutral wells 0, TNF-alpha wells 100; AID 686992, 2013;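 active = mean E-selectin-positive cell signal at least 10% of the positive control, reached in at least 60% of replicates, without over 20% cell loss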
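Assay system: HUVEC primary endothelial cells. Input: 3,000 HUVEC seeded per well. Doses: one compound dose added by pin transfer. Read-out basis: % PE-positive cells. Benchmarks: TNF-alpha high, DMSO low. Detection: immunofluorescence imaging. Buffer or medium: EGM-2, gelatin.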
PglD inh: C. jejuni PglD acetyltransferase inhibitors, primary screen, biochemical, DTNB colorimetric, single point | UDP-N-acetylbacillosamine N-acetyltransferase PglD (Campylobacter jejuni) | 360,000 tested, 0.098% active | AID 602405, 2012 | inhibition, % at 12.5 µM | purified PglD enzyme, DTNB colorimetric CoA detection; in the data active = inhibition above about 16%, passing the limit was not always enough
The depositor's hits bear a star; ? = inconclusive; / = no result shown; ! = not confirmed by another sample. Hits are enriched below; roughly 2.5% of the tested compounds scored in any of these assays.

SMILES	ERAP1 inh	SIRT5 block	DENV2 CPE	E-sel inducer	PglD inh
CCOC(=O)C1=CCN(S(=O)(=O)c2ccccc2Cl)C1c1ccc(Cl)c(Cl)c1 (stereo unspecified)	0	-2	-5	0	-1
CC(Sc1nnc(N)s1)C(=O)Nc1ccc2c(c1)OCO2 (stereo unspecified)	3	1	?	0	1
O=C(NCc1ccccn1)C1CCC(=O)N(Cc2ccc(Cl)cc2)C1 (stereo unspecified)	-6	37*	10	0	3
CCCN1CCN(CC(=O)Nc2cc(OCC)ccc2OCC)CC1	-5	-4	-2	0	/
COc1ccc(S(=O)(=O)Nc2ccc3c(c2)C(=O)N([C@@H](C)CO)C[C@H](C)[C@H](CN(C)CC2CC2)O3)cc1	-1	27*!	0	0	6
COc1ccccc1OCC(=O)Nc1ccc(S(=O)(=O)N2CCN(C)CC2)cc1	1	6	6	333*	5
O=C1[C@H]2[C@@H](c3ccccc3)N[C@]3(CCCN(Cc4ccccc4)C3=O)[C@H]2C(=O)N1Cc1ccccc1	-1	6	-8	/	-3
CCC(=O)Nc1cc(-c2nc3ncccc3o2)ccc1Cl	-1	5	6	/	-2
CN(C)c1ncnc2c1ncn2-c1ccccc1	5	-4	-3	0	0
O=C(Nc1cc(F)ccc1F)N1CC(=O)N2[C@H](C1)[C@@H](c1ccc(-c3cccnc3)cc1)[C@@H]2CO	-1	-2	-4	0	/
C[C@H](CO)N1C[C@H](C)[C@H](CN(C)Cc2ccncc2)Oc2ncc(Br)cc2C1=O	9	-3	85*!	-1	-2
C[C@@H]1CN([C@H](C)CO)C(=O)c2cc(NC(=O)Nc3cccc4ccccc34)ccc2O[C@@H]1CN(C)Cc1ccc(C(=O)Nc2ccccc2N)cc1	2	15*	?	6	3
CCCNC(=O)N1[C@H](CNC(C)=O)[C@@H](c2ccccc2)[C@@H]1CO	/	/	30*	0	4
CC(=O)Nc1ccc(C(=O)N2CCN(C(=O)c3ccco3)CC2)cc1	1	17*	/	/	3
CC(C)(C)S(=O)(=O)/C(C#N)=N/Nc1ccc(C#N)cc1	9	6	-3	/	/
Cc1noc(C)c1NC(=O)Nc1ccc2c(c1)CC(=O)N([C@@H](C)CO)C[C@H](C)[C@@H](CN(C)C(=O)Nc1ccccc1)O2	1	1	83*	0	2
Cc1ccccc1OCCOC(=O)c1cc(S(=O)(=O)N2CCOCC2)ccc1C	-3	-5	72*	/	-4
O=C(COc1ccccc1)N/N=C/c1ccc2c(c1)OCO2	2	21*	4	1	1
O=C(C1CCCC1)N1C[C@@H]2[C@H](c3ccccc31)[C@@H](CO)N2C(=O)Cc1ccccn1	2	3	34*	0	9
Cc1noc(C)c1NC(=O)Nc1cccc2c1O[C@@H](CN(C)Cc1ccncc1)[C@H](C)CN([C@H](C)CO)C2=O	0	3	7	/	6
CC1=CC(C)(C)n2c(O)c(N=N)c3c(C)ccc1c32	-2	/	-18	-2	5
COc1cccc(S(=O)(=O)N2CC3(CN(C(=O)Nc4ccc(F)cc4)[C@H](CO)c4[nH]c5cc(OC)ccc5c43)C2)c1	/	/	128*	0	/
C[C@H]1CN([C@@H](C)CO)C(=O)c2cc(NS(=O)(=O)c3ccccc3)ccc2O[C@@H]1CN(C)Cc1ccc(Oc2ccccc2)cc1	-1	11	-7	0	1
CCOc1ccccc1N(C)C(=O)c1cn(CC)c(=O)c2cc(OC)c(OC)cc12	8	20*	5	0	-1
Brc1ccc(-c2ccccc2)cc1	2	/	62*	/	4
SMILES	ERAP1 inh	SIRT5 block	DENV2 CPE	E-sel inducer	PglD inh
Cc1c(N/C(=N/S(=O)(=O)c2cc([N+](=O)[O-])ccc2Cl)c2ccccc2)c(=O)n(-c2ccccc2)n1C	-3	/	-3	/	/
CN(C)C(=O)c1cccc(-c2ccc3c(c2)[C@H]2[C@H](CCN2C(=O)c2ccccc2)[C@@H](CO)N3C)c1	-3	15*	-8	0	1
C[C@H](CO)N1C[C@H](C)[C@@H](CN(C)Cc2ccc(C(F)(F)F)cc2)Oc2c(NC(=O)c3nc4ccccc4s3)cccc2C1=O	0	16*	14	-11	4
COCC(=O)Nc1ccc2c(c1)C(=O)N(C)[C@H]1CC[C@@H](CC(=O)NCC(F)(F)F)O[C@@H]1CO2	-2	-2	15	0	0
Cc1ccc(NC(=O)CCCNC(=O)c2ccc(Cl)cc2)c(Br)c1	3	-2	-1	/	-5
O=C(c1ccc2c(c1)OCO2)N1CC(=O)N2[C@H](C1)[C@H](c1ccc(C#CCC3CCCC3)cc1)[C@@H]2CO	0	24*	1	-1	/
Cc1ccc(NS(=O)(=O)c2ccc(NC(=O)C3CC3)cc2)cc1C	1	-3	1	/	4
COC(=O)C1=NN(c2ccccc2)C2(S1)S/C(=C\c1ccccc1)C(=O)N2c1ccccc1 (stereo unspecified)	/	/	/	/	-2
Cc1cc2nc(-c3nnnn3-c3c(C)cccc3C)c(=O)[nH]c2cc1C	/	-4	-3	7	/
O=C(COC(=O)c1cccc(F)c1)Nc1cccc(S(=O)(=O)N2CCOCC2)c1	-1	/	-6	-1	5
O=C(NC1CCCC1)C(c1ccncc1)N(C(=O)Cc1cccs1)c1cccc(F)c1 (stereo unspecified)	2	-3	-4	0	-1
COc1ccc(OCCOc2ccc(S(=O)(=O)N3CCCC3)cc2C(N)=O)cc1	-6	-3	-9	/	-4
C/C=C/c1cnc2c(c1)C(=O)N([C@@H](C)CO)C[C@H](C)[C@@H](CN(C)C(=O)Nc1ccc(F)cc1)O2	-4	16*	-5	2	4
CCOc1ccc2nc(N=NC3=C(O)CC(C)(C)CC3=O)sc2c1	3	-5	-7	/	/
C[C@H](CO)N1C[C@H](C)[C@H](CN(C)C(=O)Nc2ccc(F)cc2)Oc2c(NC(=O)Nc3cccc4ccccc34)cccc2C1=O	3	2	42*	0	-3
C[C@H](CO)N1C[C@H](C)[C@H](CN(C)Cc2ccc(Oc3ccccc3)cc2)Oc2ccc(NC(=O)CCC(F)(F)F)cc2C1=O	-1	15*	?	0	-2
Cc1cc(NC(=O)c2ccno2)no1	-1	19*	-7	-1	5
C=CC[C@H](CC(=O)N(CCO)Cc1ccccc1)C(=O)N[C@@H](COC(=O)[C@H](CC=C)CC(=O)OC(C)(C)C)Cc1c[nH]c2ccccc12	0	27*	0	1	0
O=C(Nc1cccc(Cl)c1)Nc1cccc(C(=O)O)c1	/	23*	3	/	6
